Measured values pooled from the literature.
Lines come from different studies, so protocols differ.
Target: Tyrosine-protein kinase Fyn (FYN, Homo sapiens, UniProt P06241)

Structure (SMILES) | read-out | mode | technique | concentration | endpoint | result
CCc1ccccc1C(=O)Nc1n[nH]c2c(C)c(F)c(C3C(C#N)=C(C)N(C)C(C)=C3C#N)cc12 | cell-free assay | – | competition with immobilised ligand | 1 µM | remaining binding | 100%
CCN(CC)CCNC(=O)c1c(C)[nH]c(/C=C2\C(=O)Nc3ccc(Cl)cc32)c1C | enzyme activity | inhibitor | – | 0.5 µM | remaining activity | 28.4%
CCCOc1ccc(OC)c(F)c1C(=O)c1ccc(C(=O)N[C@@H]2CNC[C@H]2NC(=O)c2ccc3[nH]ncc3c2)cc1 | enzyme activity | inhibitor | – | 10 µM | remaining activity | 69%
c1nc2c(Nc3ccc4c(c3)OCCO4)nc(Nc3ccc4c(c3)OCCO4)nc2[nH]1 | enzyme activity | inhibitor | – | 10 µM | activity vs control | 8.7%
N#CCCc1ccc2c(c1)-c1[nH]c3ccc([N+](=O)[O-])cc3c1CC(=O)N2 | cell-free assay | – | – | 0.5 µM | remaining signal | 52.2%
CC(C)c1ccc(NC(=O)c2cccs2)c(-c2nc3ccccc3[nH]c2=O)c1 | enzyme activity | inhibitor | – | 1 µM | activity vs control | 103%
CCCCNc1ncc2c(-c3ccc(F)cc3)nn(C[C@H]3CC[C@H](N)CC3)c2n1 | target engagement in cells | inhibitor | chemoproteomics | 20 mM | inhibition | > 96%
CN(C(=O)c1ccccc1)c1cc(N(C)c2ccc3c(c2)CCc2ccc(C(=O)NCCN4CCOCC4)cc2C3=O)ccc1F | cell-free assay | – | competition with immobilised ligand | 1 µM | remaining binding | 61%
COc1cc2ncnc(Nc3ccc(F)c(Cl)c3)c2cc1OCCCN1CCOCC1 | cell-free assay | – | – | 0.5 µM | remaining signal | 92.2%
COc1cc2ncnc(Nc3ccc(Oc4ccccc4)c(C)c3C)c2cc1OC | enzyme activity | inhibitor | – | 1 µM | inhibition | 42%
O=c1c2ccccc2[nH]c(=S)n1CCN1CCC(=C(c2ccc(F)cc2)c2ccc(F)cc2)CC1 | enzyme activity | inhibitor | – | 0.5 µM | remaining activity | 102%
Cc1cc(NC(=O)c2cccc(S(F)(F)(F)(F)F)c2)cc(-n2ccn3nc(-c4cccnc4)cc23)c1 | cell-free assay | – | competition with immobilised ligand | 1 µM | remaining binding | 81.3%
CC(C)(C)c1nc2c(s1)c1nc(N)ncc1c1ccc(NS(=O)(=O)c3c(F)cccc3F)c(F)c12 | enzyme activity | inhibitor | radiometric | 1 µM | remaining activity | 97%
COc1cc(OC)c(C=C2C(O)=Nc3ccccc32)c(OC)c1 | cell-free assay | inhibitor | – | 0.5 µM | remaining signal | 100%
CNC(=O)c1cc(Oc2ccc(NC(=O)Nc3ccc(Cl)c(C(F)(F)F)c3)cc2)ccn1 | enzyme activity | inhibitor | – | 10 µM | inhibition | 44%
CNc1cccc2cc(C(=O)Nc3ccc(C(=O)O)cc3)c(=O)[nH]c12 | enzyme activity | inhibitor | – | 10 µM | inhibition | 6.9%

Structure (SMILES) | read-out | mode | technique | concentration | endpoint | result
COc1ccc2c(O[C@@H]3C[C@H]4C(=O)N[C@]5(C(=O)O)CC5/C=C\CCCCC[C@H](NC(=O)OC5CCCC5)C(=O)N4C3)cc(-c3csc(NC(=O)C(C)C)n3)nc2c1C (stereo partly shown) | cell-free assay | – | competition with immobilised ligand | 1 µM | remaining binding | 100%
CCCS(=O)(=O)Nc1ccc(F)c(C(=O)c2c[nH]c3ncc(-c4ccc(Cl)cc4)cc23)c1F | enzyme activity | inhibitor | – | 1 µM | inhibition | < 20%
C[S+]([O-])c1ccc(-c2nc(-c3ccncc3)c(-c3ccc(F)cc3)[nH]2)cc1 (stereo not shown) | cell-free assay | – | – | 0.5 µM | remaining signal | 89.8%
O=C(Nc1cnn(-c2csc(C(=O)NC3COC3)c2)c1)Nc1ccccc1Cl | enzyme activity | inhibitor | – | 5 µM | remaining activity | 97.8%
CCN(CC)CCNC(=O)c1c(C)[nH]c(/C=C2\C(=O)Nc3ccc(F)cc32)c1C | enzyme activity | inhibitor | – | 0.3 µM | inhibition | 35%
Cn1cnc(Br)c1C1=CN(c2ncnc3[nH]cnc23)CCS1 | enzyme activity | inhibitor | radiometric | 50 nM | inhibition | 21.6%
COc1ccc2cc(OCC3(C(=O)O)CN(C(=O)c4ccc(F)cc4)C3)ccc2c1 | cell-free assay | – | competition with immobilised ligand | 1 µM | remaining binding | 100%
CNCc1ccc(-c2cc(-c3nc(-c4ccc(S(=O)(=O)C(C)C)cc4)cnc3N)on2)cc1 | enzyme activity | inhibitor | – | 0.4 µM | inhibition | 9%
CC(=O)c1c(NS(C)(=O)=O)c2cc(-c3ccc(Cl)cc3)c(-c3ccc(Cl)cc3Cl)nc2n(C)c1=O | cell-free assay | – | competition with immobilised ligand | 1 µM | remaining binding | 92%
CC(C)(O)[C@H]1CC[C@H](Nc2ccc3ncc(-c4cccc(C(F)(F)F)c4)n3n2)CC1 | enzyme activity | inhibitor | – | 1 µM | remaining activity | 22.4%
O=c1nc(-c2ccccn2)sc2ccccc12 | binding | – | competition with immobilised ligand | 1 µM | remaining binding | 100%
O=C(Nc1cnn(-c2csc(C(=O)NC3COC3)c2)c1)Nc1c(F)cccc1Cl | enzyme activity | inhibitor | – | 5 µM | remaining activity | 90.3%
c1ccc(CNc2nc(N3CCOc4ccccc43)nc3c2CCCC3)cc1 | target engagement in cells | inhibitor | chemoproteomics | 20 mM | inhibition | -18%
Cc1nc(C2CCN(C(=O)c3ccc(OC(F)(F)F)cc3N)CC2)c2ncc(N3CCN(C)CC3)cc2n1 | cell-free assay | – | competition with immobilised ligand | 1 µM | remaining binding | 96%
Cc1ccc(C(=O)Nc2ccc(CN3CCN(C)CC3)c(C(F)(F)F)c2)cc1C#Cc1cnc2cccnn12 | enzyme activity | inhibitor | – | 23.5 nM | remaining activity | 28%
